Reference: ChEMBL document CHEMBL4673198, “Identification of 3-hydroxy-1,2-dimethylpyridine-4(1H)-thione as a metal-binding motif for the inhibition of botulinum neurotoxin A” (RSC Med Chem, 2021)
Active and inactive are the calls of the source. The rule behind the calls is not given here.

Assays:
[1] = Zinc chelating activity mediated inhibition of Clostridium botulinum Hall A hyper BoNT/A1activity assessed as inhibition of BoNT/A1-induced neurotoxicity in hIPSC derived GABA neurons by measuring protection against SNAP-25 cleavage incubated for 30 mins post BoNT/A1 addition and measured at 7 hrs post-toxin addition by Western blot analysis
[2] = Zinc chelating activity mediated inhibition of Clostridium botulinum BoNT/A1 LC (1 to 425 residues) activity using SNAPtide as substrate incubated with enzyme for 30 mins followed by substrate addition and measured for 20 mins by FRET assay relative to control
Method in brief: (§1)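 Enzyme was truncated BoNT/A1 LC (1–425) at 10 nM final, incubated with compound for 30 min at 25 °C in 40 mM HEPES pH 7.4 with 0.01% Triton X-100. SNAPtide substrate followed at 3.8 µM final. Fluorescence rate (ex 490/em 523 nm) read immediately for 20 min. Technical and experimental triplicate.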

[3] = test system: Clostridium botulinum; assay: Zinc chelating activity mediated inhibition of Clostridium botulinum BoNT/A1 LC (1 to 425 residues) activity using SNAPtide as substrate at 50 uM incubated with enzyme for 30 mins followed by substrate addition and measured for 20 mins by FRET assay relative to control; details: time 50.0 min; method in brief: as §1
[4] = test system: Clostridium botulinum; assay: Zinc chelating activity mediated inhibition of Clostridium botulinum BoNT/A1 LC (1 to 425 residues) activity using SNAPtide as substrate at 1 mM incubated with enzyme for 30 mins followed by substrate addition and measured for 20 mins by FRET assay relative to control; details: time 50.0 min; method in brief: as §1
[5] = Selectivity index, ratio of IC50 for zinc chelation-mediated inhibition of Clostridium botulinum BoNT/A1 LC (1 to 425 residues) to IC50 for MMP2 (unknown origin); format: toxicity
[6] = test system: Clostridium botulinum; assay: Selectivity index, ratio of IC50 for zinc chelation-mediated inhibition of Clostridium botulinum Hall A hyper BoNT/A1 activity assessed as protection against SNAP-25 cleavage in hIPSC-derived GABA neurons to IC50 for zinc chelation-mediated inhibition of Clostridium botulinum BoNT/A1 LC (1 to 425 residues)
[7] = Selectivity index, ratio of IC50 for zinc chelation-mediated inhibition of Clostridium botulinum BoNT/A1 LC (1 to 425 residues) to IC50 for MMP7 (unknown origin); format: toxicity
[8] = Selectivity index, ratio of IC50 for zinc chelation-mediated inhibition of Clostridium botulinum BoNT/A1 LC (1 to 425 residues) to IC50 for MMP1 (unknown origin); format: toxicity
[9] = Selectivity index, ratio of IC50 for zinc chelation-mediated inhibition of Clostridium botulinum BoNT/A1 LC (1 to 425 residues) to IC50 for MMP8 (unknown origin); format: toxicity
[10] = Selectivity index, ratio of IC50 for zinc chelation-mediated inhibition of Clostridium botulinum BoNT/A1 LC (1 to 425 residues) to IC50 for MMP13 (unknown origin); format: toxicity
[11] = test system: Clostridium botulinum; assay: Competitive active site zinc chelating activity mediated inhibition of Clostridium botulinum BoNT/A1 LC (1 to 425 residues) activity at 0.1 to 10 uM using SNAPtide as substrate incubated with enzyme for 30 mins in presence of DCHA followed by substrate addition and measured for 20 mins by FRET assay; details: dose 0.1-10 µM, time 50.0 min
Method in brief: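 BoNT/A1 LC (1–425), 10 nM final, preincubated with compound for 30 min at room temperature in 40 mM HEPES pH 7.4 with 0.01% Triton X-100. SNAPtide added to 3.8 µM final. Fluorescence rate (ex 490/em 523 nm) read for 20 min. Technical and experimental triplicate.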

[12] = Selectivity index, ratio of IC50 for zinc chelation-mediated inhibition of Clostridium botulinum BoNT/A1 LC (1 to 425 residues) to IC50 for MMP19 (unknown origin); format: toxicity
[13] = Selectivity index, ratio of IC50 for zinc chelation-mediated inhibition of Clostridium botulinum BoNT/A1 LC (1 to 425 residues) to IC50 for MMP3 (unknown origin); format: toxicity

SMILES | IC50 [2] [µM] | inhibition [3] [%] | also measured
Cc1c(O)c(=S)ccn1Cc1ccc([N+](=O)[O-])cc1 | 3 |  | IC50 [1]: 100 µM
Cc1c(O)c(=S)ccn1Cc1ccccc1 |  | 55 | 
Cc1c(O)c(=S)ccn1Cc1ccc(Br)cc1 | 2.2 |  | 
Cc1c(O)c(=S)ccn1CCc1ccccc1 |  | 48 | 
CCOc1ccc(-n2ccc(=S)c(O)c2C)cc1 |  | 80 | 
CCn1ccc(=S)c(O)c1C |  |  | inhibition [4]: > 95%
O=C(O)c1ccc2cccc(O)c2n1 |  |  | inhibition [4]: > 95%
Cc1c(O)c(=S)ccn1Cc1ccc(-c2ccc(Cl)cc2)cc1 | 1.3 |  | IC50 [1]: 31 µM
c1cnc2c(c1)ccc1cccnc12 |  |  | inhibition [4]: > 95%
Cc1c(O)c(=S)ccn1CCC12CC3CC(CC(C3)C1)C2 | > 50 |  | 
Cc1c(O)c(=S)ccn1Cc1ccc(-c2ccc(F)cc2)cc1 | 1.4 |  | IC50 [1]: 33 µM
Cc1c(O)c(=S)ccn1-c1ccc(N)cc1 |  | 16 | 
COc1ccc(Cn2ccc(=S)c(O)c2C)cc1 | 31.9 |  | 
COc1cccc(CCn2ccc(=S)c(O)c2C)c1 |  | 62 | 
Cc1c(O)c(=S)ccn1Cc1ccc(-c2ccc3ccccc3c2)cc1 |  | 60 | 
Cc1c(O)c(=S)ccn1-c1ccc(F)c(C(F)(F)F)c1 |  | 0 | 
Cc1ccc(CCn2ccc(=S)c(O)c2C)cc1C | 2.8 |  | 
Cc1c(O)c(=S)ccn1CCc1ccc(-c2ccccc2)cc1 | 1.8 |  | Ratio IC50 [5]: 2; IC50 [1]: 13 µM; Ratio IC50 [6]: 7; Ratio IC50 [7]: 2; Ratio IC50 [8]: 2; Ratio IC50 [9]: 2; Ratio IC50 [10]: 2; Activity [11]: Active; Ratio IC50 [12]: 2; Ratio IC50 [13]: 2
Cc1c(O)c(=S)ccn1CCc1ccc(Cl)cc1Cl | 1.6 |  | IC50 [1]: 200 µM
COc1cccc(Cn2ccc(=S)c(O)c2C)c1 |  | 65 | 
Cc1ccc(Cn2ccc(=S)c(O)c2C)cc1 | 5 |  | 

SMILES | IC50 [2] [µM] | inhibition [3] [%] | also measured
COc1ccccc1Cn1ccc(=S)c(O)c1C |  | 71 | 
Cc1c(O)c(=S)ccn1Cc1ccc(Cl)cc1 | 11.3 |  | 
Cc1ccc(CCn2ccc(=S)c(O)c2C)c(C)c1 | 1.7 |  | 
Cc1c(O)c(=S)ccn1Cc1ccc(Cl)cc1Cl | > 50 |  | 
Cc1c(O)c(=S)ccn1Cc1ccc(-c2ccc3c(c2)OCO3)cc1 | 1.4 |  | IC50 [1]: 51 µM
Cc1c(O)c(=S)ccn1C |  |  | inhibition [4]: > 95%
Cc1c(O)c(=S)ccn1Cc1ccc(O)cc1 | > 50 |  | 
Cc1c(O)c(=S)ccn1CCc1ccc(Cl)cc1 | 1.9 |  | 
Cc1c(O)c(=S)ccn1Cc1cccnc1 |  | 52 | 
O=C(O)c1cccc(C(=O)O)n1 |  |  | inhibition [4]: > 95%
Cc1c(O)c(=S)ccn1-c1ccc(Nc2ccccc2)cc1 |  | 14 | 
Cc1c(O)c(=S)ccn1-c1ccc(F)cc1 |  | 37 | 
COc1ccc(CCn2ccc(=S)c(O)c2C)cc1 |  | 57 | 
Cc1c(O)c(=S)ccn1-c1ccc(N2CCOCC2)cc1 |  | 0 | 
Cc1c(O)c(=S)ccn1Cc1ccc(F)cc1 |  | 64 | 
Cc1c(O)c(=S)ccn1-c1cc(C(F)(F)F)cc(C(F)(F)F)c1 |  | 0 | 
Cc1ccc(CCn2ccc(=S)c(O)c2C)cc1 | 3.2 | 81 | 
COc1ccc(-n2ccc(=S)c(O)c2C)cc1OC |  | 12 | 
CCc1c(O)c(=S)ccn1CC |  |  | inhibition [4]: > 95%
Cc1c(O)c(=S)ccn1CC12CC3CC(CC(C3)C1)C2 | 4.9 |  | 
Cc1c(O)c(=S)ccn1Cc1ccc(-c2ccc(F)c(F)c2)cc1 | 1.8 |  | IC50 [1]: 39 µM
